# Results published in PubChem BioAssay AID504382 (The Scripps Research Institute Molecular Screening Center, 2011).
# The whole screen tested about 2,500 compounds, of which about 460 (18%) were called active. A selection follows. Unmarked numbers belong to inactive results.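 Rule for the calls: active = mean activation above a cutoff of low control average plus 3 SD from the earlier screen (cut at about 12% in these data); inactive = the rest.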
# Assay: compound fluorescence interference without thin filaments, confirmation, artefact control for cardiac RTF calcium sensitizer project, biochemical (AID 504382)
# Settings: IANBD fluorescence interference counterscreen, buffer, EC20 Ca2+; at 7.2 µM; active compounds read high; scaled: EC20 calcium 0, EC100 calcium 100
# Summary of the method: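 Also added: EC20 calcium, 0.472 mM; dosing: single nominal 7.2 µM compound dose, 0.7% DMSO final; timing: 15 min, 25 °C; detection: fluorescence intensity, excitation 480 nm, emission 540 nm; replicates: each compound tested in triplicate wells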
row,Structure (SMILES),fluorescence artifact activation
1,CN1C(=CC=C2C=C(I)C(=O)C(I)=C2)C(C)(C)c2ccccc21,0.22%
2,Cc1cc2nc3c(=O)[nH]c(=O)[nH]c3nc2c([N+](=O)[O-])c1N,0.02%
3,O=C(/C=C/c1ccccc1[N+](=O)[O-])Nc1cccnc1,0.87%
4,Cn1cnnc1Sc1nc2ccccc2nc1NS(=O)(=O)c1ccccc1,4.87%
5,COc1cc(/C=C2\Oc3cc(O)ccc3C2=O)ccc1O,0.16%
6,Cc1cc(=O)c2c([nH]1)c(C)cc1[nH]c(C)c(C)c12,0.09%
7,O=C(O)CN1C(=O)/C(=C/c2ccc(SCc3ccccc3)o2)SC1=S,11.5%
8,Cc1ccccc1Cn1cccc1/C=C1/C(=N)N2C=CSC2=NC1=O,0.51%
9,CCOC(=O)C(=O)Nc1nnc(COc2ccccc2)s1,-0.01%
10,CSc1nnnn1-c1c(C)cc(C)cc1C,0.04%
11,COc1ccc2c3c(cccc13)C(=O)CC2,1.92%
12,COc1ccc2nc(-c3ccccn3)[nH]c2c1,20.2% (active)
13,CCc1ccccc1NC(=S)NCc1cccn1C,-0.01%
14,CCN1C(=O)[C@@H]2Cc3c([nH]c4ccccc34)C(c3ccc(OC)cc3)N2C1=S (some centres undefined),-0.08%
15,COc1ccc(/C=C/C=C2\N=C(SC)SC2=O)cc1,-0.02%
16,COc1ccc(/C=N/NC(=O)Cn2c(Cc3ccc(OC)c(OC)c3)nc3ccccc32)cc1,1.63%
17,Cc1cccc2cc3c(N)c(C(=O)N4CCc5ccccc54)sc3nc12,-0.06%
18,C[C@H]1CN([C@@H](C)CO)C(=O)Cc2cc(NC(=O)CCC(F)(F)F)ccc2O[C@H]1CN(C)S(C)(=O)=O,0.55%
19,C[C@H]1CCC(=O)N([C@H](CSc2ccc(Br)cc2)Cc2ccccc2)CC1,0.11%
20,CC(C)OC(=O)CN1C(=O)S/C(=C/c2ccc(N3CCCCC3)o2)C1=O,0.64%
21,COC(=O)c1ccc(CSc2nnc(NCc3ccccc3)s2)o1,4.53%
22,O=[N+]([O-])c1ccc(N/N=C/c2ccc(OCc3cccc4ccccc34)cc2)nc1,-0.02%

row,Structure (SMILES),fluorescence artifact activation
1,CC1CCN(c2ccc3c(c2)S(=O)(=O)c2cccc(C(=O)NCc4cccc(F)c4)c2C3=O)CC1,0.09%
2,Cc1ccc(S(=O)(=O)/N=C2/NC(=O)/C(=C/c3cc([N+](=O)[O-])ccc3O)S2)cc1,1.59%
3,COc1ccc2nc(C)cc(NCc3ccc(F)cc3)c2c1,0.15%
4,S=C(Nc1cc(Cl)ccc1Oc1ccccc1)N1CCN(c2ccccn2)CC1,23.1% (active)
5,CN1CCC[C@@H]1CCNC(=O)c1cccc2c1C(=O)c1ccc(N3CCCC3)cc1S2(=O)=O,-0.09%
6,CC1=C(C(=O)N(C)C)C(c2ccc(C)s2)NC(=S)N1 (centres undefined),0.26%
7,CC(/C=N/Nc1ccc2nncn2n1)=C\c1ccccc1,12.9% (active)
8,CN(C)c1ccc(/C=C2\N=C(C(C)(C)C)OC2=O)cc1,0.15%
9,CCOc1ccc(CNC(=O)c2ccc(Sc3ccc(Cl)cc3)c(NC(C)=O)c2)cc1,1.09%
10,CC1(C)CC(N2CCCC2)=CC(=[N+]2CCCCC2)C1,2.5%
11,COc1ccc2noc3c2c1C(=O)c1ccccc1-3,0.01%
12,CC1CC1c1ccc(/C=C(\C#N)C(=O)Nc2ccc(Cl)cc2Cl)o1 (centres undefined),5.23%
13,COc1cc(/C=C2\SC(=Nc3ccccc3)NC2=O)cc(Cl)c1O,0.21%
14,Cc1ccc(NC(=O)CSc2nnc(-c3cccnc3)s2)cc1,258% (active)
15,Cc1ccccc1C(=O)NC(=S)NC1CC1,0.12%
16,CCOC(=O)C(C)(C)Sc1nc2c(cnn2-c2ccc(Cl)cc2)c(=O)[nH]1,71.5% (active)
17,Cc1ccc(C)c(C(=O)CCC(=O)NCc2ccc(Cl)cc2)c1,0.14%
18,C=C[C@@](C)(O)CC[C@@H]1[C@@]2(C)CCCC(C)(C)[C@@H]2CC[C@@]1(C)O,0.16%
19,C/C=C/c1ccc(OCCCNCC(C)O)c(OC)c1 (centres undefined),112% (active)
20,Cc1ccc(C(=O)NCC(=O)OCC(=O)c2ccc(Cl)s2)cc1,77.8% (active)
21,Cn1nccc1NC(=O)Nc1cccc(Cl)c1Cl,13.5% (active)
22,COC(=O)[C@H](Cc1ccccc1)NC(=O)Nc1ccc(OC)cc1,0.02%

row,Structure (SMILES),fluorescence artifact activation
1,CCCCCCC(=O)N/N=C/c1ccco1,0.06%
2,Cc1nn(C)c(C(=O)N2CCc3ccccc32)c1Br,23.4% (active)
3,NC(=O)c1c[nH]c2ccccc12,288% (active)
4,Nc1ccn([C@H]2C[C@H](O)[C@@H](CO)O2)c(=O)n1,0.1%
5,CC(C(=O)N1CCc2ccccc2C1)N1C(=O)c2ccccc2C1=O (centres undefined),0.12%
6,COc1cc(OC)cc(C(=O)NCC(=O)OC2CCOC2=O)c1 (centres undefined),6.1%
7,CCOc1cc(/C=C(\C#N)c2nc(-c3cccs3)c(NC(C)=O)s2)ccc1O,-0.03%
8,Cc1ccc(CNC(=O)c2ccc(S(=O)(=O)N3CCCCC3)cc2)cc1,-0.06%
9,COc1cc(OC)c(OC)cc1/C=C1/Cc2ccccc2C1=O,-0.02%
10,Fc1ccc(CN2CCCN(C(=S)Nc3ccc(F)cc3)CC2)cc1,17.4% (active)
11,Cc1cc([N+](=O)[O-])nn1CC(=O)Nc1c(C)n(C)n(-c2ccccc2)c1=O,3.39%
12,CCNc1nc(SCC(N)=O)nc2sc3c(c12)CCN(C)C3,0.22%
13,CCc1ccccc1SCc1noc(C(=O)NCC2CCCO2)c1C(=O)O (centres undefined),0.19%
14,O=[n+]1c2c(n([O-])c3cc(F)c(N4CCCC4)cc31)CCCC2,50.2% (active)
15,O=C1c2cccc3cc([N+](=O)[O-])cc(c23)C(=O)N1CCN1CCCC1,0.08%
16,CCOc1ccc(NC(=O)COC(=O)CCN2C(=O)C3CC=CCC3C2=O)cc1OCC (centres undefined),0.5%
17,CC(=O)Nc1cc(C(=O)NCc2ccco2)ccc1Sc1ccc(F)cc1,18.1% (active)
18,O=S(=O)(c1ccccc1Cl)N1CCC(Cc2ccccc2)CC1,0.09%
19,S=C(Nc1ccc(N2CCOCC2)cc1)Nc1ccc2nc(-c3ccco3)c(-c3ccco3)nc2c1,8.46%
20,O=C(COC(=O)/C=C/c1ccccc1[N+](=O)[O-])NNC(=O)c1ccc(F)cc1,0.09%
